STAT1 inh: inhibitors of IFN-gamma induced STAT1 signaling; NIH 3T3 STAT1-luciferase reporter, luminescence; inhibition, % at 5.5 µM; 200,000 compounds, 0.35% hits; AID 920;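 active = inhibition above a set limit, the mean inhibition across all tested compounds plus 3 SD, cut at about 34% in these data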;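 note: 0% = IFN-gamma with DMSO and 100% = IFN-gamma with 300 µM nifuroxazide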
APP 5'UTR act: APP 5'UTR luciferase reporter activation; activation, % at 2 µM; 190,000 compounds, 1% hits; SH-SY5Y APP 5'UTR luciferase reporter, luminescence; zero percent = DMSO vehicle wells;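 active = activation above a set limit, based on mean plus 3 SD of controls, cut at about 140% in these data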
STAT1 activator: increases IFN-gamma driven STAT1 reporter signal; NIH 3T3 STAT1-luciferase reporter, luminescence; 100% = IFN-gamma alone, no compound; activation (% of control), % at 5.5 µM; 200,000 compounds, 2.6% hits; AID 932;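 active = activation above the screen-wide mean activation plus 3 SD, cut at about 130% in these data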;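 note: raw ratio to IFN-gamma control signal so 100% means no change and 0% no light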
STAT3 blocker: inhibitors of IL-6 induced STAT3 signaling; U3A cells, IL-6 STAT3-luciferase reporter, luminescence; host cell line lacks STAT1; inhibition, % at 5.5 µM; 190,000 compounds, 0.89% hits; AID 862;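 active = inhibition above the mean inhibition across all screened compounds plus 3 SD, cut at about 44% in these data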;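 note: 0% = DMSO only wells and 100% = 100 µM nifuroxazide control wells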
NF-kB neuron act: NF-kB expression increase, human neuronal cells; NF-kB reporter expression; active compounds read high; fold change at 12.5 µM; 190,000 compounds, 1.6% hits; in the data active = fold change above about 3.3
STAT3 activator: activators of IL-6 induced STAT3 signaling. activation (% of control), % at 5.6 µM. 190,000 compounds, 0.91% hits. U3A cells, IL-6 STAT3-luciferase reporter, luminescence; 100% = signal with IL-6 EC80 alone;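 active = activation above the screen-wide mean of compound activation plus 3 SD, cut at about 130% in these data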;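 note: 0% = background luminescence of wells with medium and substrate only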
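Material: STAT1-lacking human U3A cells, STAT3 luciferase reporter | Benchmarks: IL-6-only wells as 100% reference | Probe or stimulus: IL-6 (33 ng/mL) | Timing: Compound 1 h, then IL-6 6 h at 37 °C | Detection: Luminescence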
* = called active by the depositor. Shown are actives, neighbours in structure and some others; about 5.1% of the full set was active somewhere.

For COc1ccc(Nc2oc(-c3ccccc3)nc2C#N)cc1 the results were STAT1 inh -39, APP 5'UTR act 39, STAT1 activator 132*, STAT3 blocker 6, NF-kB neuron act 1.8 and STAT3 activator 99.
For CC(C(=O)NC1=NCCS1)N1C(=O)c2ccccc2C1=O (centres undefined) the results were STAT1 inh -4, APP 5'UTR act 3, STAT1 activator 104, STAT3 blocker -1, NF-kB neuron act 0.98 and STAT3 activator 104.
Screening COC(=O)C(C)Sc1ncnc2c1nnn2-c1ccc(F)cc1 (centres undefined) returned STAT1 inh -41, APP 5'UTR act 14, STAT1 activator 137*, STAT3 blocker 10, NF-kB neuron act 1.5 and STAT3 activator 92.
`CNC(=S)Nc1ccc(-c2nc3ccc(C)cc3s2)cc1` gave STAT1 inh 4, APP 5'UTR act 172*, STAT1 activator 95, STAT3 blocker 47* and STAT3 activator 62.
Screening Cc1cccc(NC(=O)c2cc(NC(=O)C3CC=CCC3C(=O)O)ccc2N2CCOCC2)c1 (centres undefined) returned STAT1 inh 7, APP 5'UTR act -2, STAT1 activator 94, STAT3 blocker 2, NF-kB neuron act 1.2 and STAT3 activator 100.
Screening COc1ccc(C)cc1NC(=O)c1cnc2scc(C)n2c1=O returned STAT1 inh -5, APP 5'UTR act 2, STAT1 activator 102, STAT3 blocker 11, NF-kB neuron act 1.1 and STAT3 activator 91.
CCS/C(N)=N/N=C/c1cc(C)ccc1O was read as STAT1 inh -35, APP 5'UTR act 160*, STAT1 activator 132*, STAT3 blocker 2, NF-kB neuron act 13* and STAT3 activator 103.
`Cc1ccc(NC(=O)N2CCC(C(N)=O)CC2)cc1` gave STAT1 inh 8, APP 5'UTR act -1, STAT1 activator 93, STAT3 blocker -3, NF-kB neuron act 1.1 and STAT3 activator 105.
For Cn1c(CNc2nc3ccccc3n2CCN2CCCCC2)nc2ccccc21 the results were STAT1 inh 8, APP 5'UTR act 11, STAT1 activator 93, STAT3 blocker 6, NF-kB neuron act 0.9 and STAT3 activator 101.
COc1cccc(C(=O)Nc2ccccc2N2CCCC2)c1 was read as STAT1 inh 1, APP 5'UTR act -12, STAT1 activator 95, STAT3 blocker 14, NF-kB neuron act 1.1 and STAT3 activator 90.
For COc1ccc(/C=C/C(=O)c2cc3c(cc2N)OCO3)cc1 the results were STAT1 inh -12, APP 5'UTR act 145*, STAT1 activator 111, STAT3 blocker 12, NF-kB neuron act 3.8* and STAT3 activator 92.
O=C(NCc1cccs1)c1cc(-c2cccs2)on1 was read as STAT1 inh -42, APP 5'UTR act 76, STAT1 activator 138*, STAT3 blocker 2, NF-kB neuron act 2.3 and STAT3 activator 99.
Screening Fc1ccc(NC(=S)Nc2nccs2)cc1 returned STAT1 inh -11, APP 5'UTR act 71, STAT1 activator 110, STAT3 blocker 21, NF-kB neuron act 9.1* and STAT3 activator 86.
For CCOCCCNc1nc2c(-c3ccccc3)nnn2c2ccccc12 the results were STAT1 inh 0, APP 5'UTR act -14, STAT1 activator 100, STAT3 blocker -29, NF-kB neuron act 1.3 and STAT3 activator 125.
For CCCn1c(/C=C/c2ccccc2)nc2ccccc21 the results were STAT1 inh -50, APP 5'UTR act 123, STAT1 activator 144*, STAT3 blocker -9, NF-kB neuron act 5.6* and STAT3 activator 112.
For Cc1ccc(SCc2ccc(C(=O)Nc3ccccc3Br)cc2)cc1 the results were STAT1 inh -3, APP 5'UTR act -16, STAT1 activator 102, STAT3 blocker -9, NF-kB neuron act 0.99 and STAT3 activator 103.
For CCc1cccc2c(C(=O)COC(=O)c3ccc([N+](=O)[O-])s3)c[nH]c12 the results were STAT1 inh 25, APP 5'UTR act -1, STAT1 activator 78, STAT3 blocker 2, NF-kB neuron act 1 and STAT3 activator 98.
Screening COc1cc(/C=N/Nc2cccc3cccnc23)cc(OC)c1O returned STAT1 inh -14, APP 5'UTR act 36, STAT1 activator 112, STAT3 blocker 3, NF-kB neuron act 2.5 and STAT3 activator 99.
For COC(=O)C1=C(CSCc2ccccc2)NC(=O)NC1c1cc(C)ccc1C (centres undefined) the results were STAT1 inh 21, APP 5'UTR act 1, STAT1 activator 81, STAT3 blocker 12, NF-kB neuron act 0.84 and STAT3 activator 93.
O=C(Nc1cc2c(cc1Cl)OCCCO2)c1ccccc1 was read as STAT1 inh -36, APP 5'UTR act 65, STAT1 activator 133*, STAT3 blocker 15, NF-kB neuron act 2.8 and STAT3 activator 92.
For Clc1ccc(/C=N/Nc2nc(Cl)nc3ccccc23)cc1 the results were STAT1 inh -36, APP 5'UTR act 28, STAT1 activator 133*, STAT3 blocker 10, NF-kB neuron act 1.6 and STAT3 activator 93.
For O=C(O)C(Cc1ccccc1)n1c(=S)[nH]c2ccccc2c1=O (centres undefined) the results were STAT1 inh -5, APP 5'UTR act -4, STAT1 activator 106, STAT3 blocker -4, NF-kB neuron act 1.1 and STAT3 activator 104.
Screening O=C(N/N=C\c1ccc(Oc2ccccc2)cc1)c1csnn1 returned STAT1 inh -40, APP 5'UTR act 5, STAT1 activator 137*, STAT3 blocker 15, NF-kB neuron act 7.5* and STAT3 activator 91.
`CCCNC(=O)c1cc(-c2ccc(Br)cc2)on1` gave STAT1 inh -22, APP 5'UTR act 10, STAT1 activator 120, STAT3 blocker 5, NF-kB neuron act 3.6* and STAT3 activator 99.
For O=C(CCCn1c(SCC(=O)NCC2CCCO2)nc2ccccc2c1=O)NCC1CCCO1 (centres undefined) the results were STAT1 inh 5, APP 5'UTR act 9, STAT1 activator 95, STAT3 blocker -5, NF-kB neuron act 1.4 and STAT3 activator 105.
For COC(=O)c1ccc(Cl)c(NC(=O)CN2CCOCC2)c1 the results were STAT1 inh 0, STAT1 activator 96, STAT3 blocker 6, NF-kB neuron act 1.2 and STAT3 activator 97.
For Cc1ccccc1OCc1nc(-c2ccccc2)no1 the results were STAT1 inh -40, APP 5'UTR act 79, STAT1 activator 137*, STAT3 blocker -9, NF-kB neuron act 2.9 and STAT3 activator 110.
